ChEMBL document CHEMBL3286229 (J Med Chem, 2014)
Calls of active or inactive are those of the source. The rule behind the calls is not given here.

How the values were obtained:
Mus musculus [1] = assay: Anxiolysis activity in ip dosed C57BL/6N mouse assessed as time spent on open arms by elevated plus maze test; assay type: functional, organism-based
Outline: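 Male C57BL/6N mice, 3–6 months old, given ip injections 30 min before testing. Vehicle was 0.9% NaCl with 10% DMSO and 3% Tween 80; doses in mg/kg, with saline controls. 5 min on an elevated plus maze (arms 50 × 5 cm, 1 m high, 180 Lux), starting in the centre facing an open arm. Time on open arms scored automatically by video.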

[2] = biological target: Transient receptor potential cation channel subfamily V member 1 (Homo sapiens) (UniProt Q8NER1); assay: Activation of TRPV1 (unknown origin) expressed in Xenopus oocytes up to 100 uM; assay type: cell-based
Mus musculus [3] = assay: Sedative effect in ip dosed C57BL/6N mouse assessed as reduction in locomotor activity by open field test; assay type: organism-based; details: in vivo
Outline: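 Male C57BL/6N mice, 3–6 months old, dosed ip 30 min before testing. Vehicle was 0.9% NaCl with 10% DMSO and 3% Tween 80; doses in mg/kg. Ambulation recorded over 10 min in a 50 × 50 cm box fitted with infrared rearing detection.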

[4] = biological target: T1, GABA-A receptor; alpha-1/beta-2/gamma-2 (Homo sapiens, UniProt P14867+P18507+P47870); assay: Modulation of GABAA alpha1beta2gamma2S receptor (unknown origin) expressed in Xenopus laevis oocytes assessed as potentiation of GABA-induced chloride ion current at holding potential -70 mV by two-microelectrode voltage clamp assay; assay type: cell-based
T1 sequence (P14867 whole entry): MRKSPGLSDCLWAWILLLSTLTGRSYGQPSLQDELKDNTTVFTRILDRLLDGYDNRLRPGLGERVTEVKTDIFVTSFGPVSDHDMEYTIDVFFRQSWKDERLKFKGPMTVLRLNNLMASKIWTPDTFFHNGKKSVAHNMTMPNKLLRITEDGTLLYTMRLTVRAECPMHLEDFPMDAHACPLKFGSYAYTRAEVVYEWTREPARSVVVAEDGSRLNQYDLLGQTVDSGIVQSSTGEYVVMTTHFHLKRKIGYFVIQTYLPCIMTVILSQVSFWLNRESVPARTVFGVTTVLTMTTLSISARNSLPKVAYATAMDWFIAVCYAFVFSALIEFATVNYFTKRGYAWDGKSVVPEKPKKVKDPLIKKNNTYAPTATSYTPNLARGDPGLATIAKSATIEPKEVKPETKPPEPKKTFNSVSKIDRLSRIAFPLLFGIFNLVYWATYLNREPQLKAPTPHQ
T1 sequence (P47870 whole entry): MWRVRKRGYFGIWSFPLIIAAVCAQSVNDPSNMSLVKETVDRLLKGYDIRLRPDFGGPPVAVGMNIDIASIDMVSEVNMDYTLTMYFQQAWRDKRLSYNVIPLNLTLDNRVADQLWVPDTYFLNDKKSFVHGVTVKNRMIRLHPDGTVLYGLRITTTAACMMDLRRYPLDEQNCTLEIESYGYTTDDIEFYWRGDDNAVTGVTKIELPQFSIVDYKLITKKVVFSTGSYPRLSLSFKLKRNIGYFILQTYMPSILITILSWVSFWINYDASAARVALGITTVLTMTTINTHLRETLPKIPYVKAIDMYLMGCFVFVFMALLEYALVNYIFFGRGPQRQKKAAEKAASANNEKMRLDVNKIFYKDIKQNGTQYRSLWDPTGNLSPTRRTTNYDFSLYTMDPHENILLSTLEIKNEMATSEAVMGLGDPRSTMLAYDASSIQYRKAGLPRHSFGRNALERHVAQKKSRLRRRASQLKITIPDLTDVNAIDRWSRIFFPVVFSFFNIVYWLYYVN
T1 sequence (P18507 whole entry): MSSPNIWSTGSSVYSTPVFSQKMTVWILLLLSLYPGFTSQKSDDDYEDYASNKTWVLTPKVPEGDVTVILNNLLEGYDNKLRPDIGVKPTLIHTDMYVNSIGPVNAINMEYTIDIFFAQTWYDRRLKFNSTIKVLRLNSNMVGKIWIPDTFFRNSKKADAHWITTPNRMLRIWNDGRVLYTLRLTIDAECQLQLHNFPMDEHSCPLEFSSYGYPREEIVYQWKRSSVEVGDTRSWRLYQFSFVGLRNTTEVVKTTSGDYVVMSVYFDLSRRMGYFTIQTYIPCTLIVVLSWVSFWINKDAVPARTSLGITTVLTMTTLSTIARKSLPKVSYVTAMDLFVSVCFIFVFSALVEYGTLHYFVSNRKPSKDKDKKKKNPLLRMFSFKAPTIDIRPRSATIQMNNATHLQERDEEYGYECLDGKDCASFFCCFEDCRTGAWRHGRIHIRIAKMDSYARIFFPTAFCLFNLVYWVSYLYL
Outline: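 Stage V–VI oocytes injected with α1, β2 and γ2S cRNAs mixed 1:1:10 and kept at 18 °C in modified ND96 (pH 7.4). Two-microelectrode voltage clamp at room temperature, holding potential −70 mV, electrodes with 2 M KCl. Compounds co-applied by fast perfusion with GABA at EC3–7. Washout lasted 1.5 min below 10 μM and 30 min at ≥10 μM. Oocytes with currents >3 μA discarded.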

Chain of Transient receptor potential cation channel subfamily V member 1 (Homo sapiens) (Q8NER1 whole entry): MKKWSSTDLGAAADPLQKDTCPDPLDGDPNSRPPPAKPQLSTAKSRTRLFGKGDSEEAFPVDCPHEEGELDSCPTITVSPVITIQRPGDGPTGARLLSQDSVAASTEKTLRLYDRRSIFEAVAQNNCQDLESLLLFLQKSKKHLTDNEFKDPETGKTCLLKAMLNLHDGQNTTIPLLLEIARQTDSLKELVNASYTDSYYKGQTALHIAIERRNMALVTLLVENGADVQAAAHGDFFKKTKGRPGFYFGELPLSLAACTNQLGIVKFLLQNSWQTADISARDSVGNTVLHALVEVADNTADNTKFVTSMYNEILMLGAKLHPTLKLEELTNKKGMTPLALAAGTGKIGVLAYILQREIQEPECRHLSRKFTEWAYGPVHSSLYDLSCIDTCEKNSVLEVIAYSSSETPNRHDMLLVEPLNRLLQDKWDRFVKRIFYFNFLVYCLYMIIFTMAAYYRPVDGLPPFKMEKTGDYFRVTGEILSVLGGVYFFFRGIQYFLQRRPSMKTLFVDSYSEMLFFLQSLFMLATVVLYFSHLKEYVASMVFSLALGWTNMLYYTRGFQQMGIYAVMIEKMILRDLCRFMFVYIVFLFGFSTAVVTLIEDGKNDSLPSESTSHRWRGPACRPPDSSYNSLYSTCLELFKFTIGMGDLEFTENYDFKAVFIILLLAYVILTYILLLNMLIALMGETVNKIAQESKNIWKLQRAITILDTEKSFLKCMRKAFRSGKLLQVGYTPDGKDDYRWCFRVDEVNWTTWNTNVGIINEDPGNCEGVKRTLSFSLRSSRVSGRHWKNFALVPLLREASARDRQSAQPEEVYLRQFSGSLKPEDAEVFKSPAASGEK

SMILES	Activity (Mus musculus [1])	Activity [2]	Activity (Mus musculus [3])	EC50 [4] [µM]
CCCN(CCC)C(=O)/C=C/C=C/c1ccc2c(c1)OCO2	Dose-dependent effect	inactive	Toxic	–
O=C(/C=C/C=C/c1ccc2c(c1)OCO2)N1CCCCC1 [PIPERINE]	–	–	–	52.4
CCCCN(CCCC)C(=O)/C=C/C=C/c1ccc2c(c1)OCO2	–	inactive	Toxic	–
